Source: ChEMBL document CHEMBL4038303, “Simultaneous Drug Targeting of the Promoter MYC G-Quadruplex and BCL2 i-Motif in Diffuse Large B-Cell Lymphoma Delays Tumor Growth” (J Med Chem, 2017)
The source made the active and inactive calls. No cut-off for these calls is given here.

Tests used:
HT = experiment: Down regulation of BLC2 mRNA level in human HT cells up to 3 uM after 24 hrs by qPCR method; format: functional, cell-based
Procedure, shortened: (§1)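 DLBCL lines grown in RPMI with 10% FBS (SUDHL4 15% FBS) and penicillin/streptomycin. Cells exposed for 24 h to rising concentrations up to 3 μM; DMSO as vehicle control. Total RNA isolated, target mRNA measured by TaqMan real-time qPCR, normalized to TBP and expressed relative to untreated cells; triplicate experiments, two-tailed t test.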

Homo sapiens [1] = organism: Homo sapiens; experiment: (§2) Stabilization of BCL2 i-motif promoter DNA in BCL2 and MYC translocation-positive human VAL cells assessed as potentiation of CPA-induced apoptosis by measuring increase in caspase-3 activity at 3 uM after 24 hrs in presence of NSC-338258 by AFC based fluorescence assay (reference value: 30%)
Homo sapiens [2] = organism: Homo sapiens; experiment: Binding affinity to BLC2 i-motif promoter DNA in human SUDHL4 BCL2 translocation-positive cells assessed as downregulation of BCL2 protein levels at 1 to 3 uM after 24 hrs by Western blot analysis
Procedure, shortened: (§3)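 Cell lines treated 24 h with compound up to 3 μM, with untreated and DMSO-treated controls. Lysates (20 μg total protein) probed by Western blot for BCL2 or MYC with antibodies at 1:1000; actin as loading control. Blots representative of triplicate experiments.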

Homo sapiens [3] = organism: Homo sapiens; experiment: Stabilization of BCL2 i-motif promoter DNA in BCL2 translocation-positive human SUDHL4 cells assessed as potentiation of CPA-induced apoptosis by measuring increase in caspase-3 activity at 3 uM after 24 hrs in presence of NSC-338258 by AFC based fluorescence assay (reference value: 30%)
Homo sapiens [4] = organism: Homo sapiens; experiment: Binding affinity to BLC2 i-motif promoter DNA in MYC translocation-positive and BCL2 amplification-positive human U2932 cells assessed as downregulation of Bcl2 mRNA levels at 1 to 3 uM after 24 hrs by qPCR method relative to control; procedure, shortened: as §1
U2932 [5] = experiment: Antitumor activity against human U2932 cells xenografted in SCID mouse assessed as reduction in tumor burden at 10 mg/kg, ip for 5 days cotreated with 5 to 7.5 mg/kg NSC-338258 measured on day 9 to 15 post first treatment
Homo sapiens [6] = organism: Homo sapiens; experiment: Binding affinity to c-myc G-quadruplex DNA in MYC translocation-positive and BCL2 amplification-positive human U2932 cells assessed as downregulation of MYC mRNA levels up to 3 uM after 24 hrs by qPCR method relative to control; procedure, shortened: as §1
U2932 [7] = experiment: Potentiation of CPA-induced antitumor activity against human U2932 cells xenografted in SCID mouse assessed as tumor growth inhibition at 10 mg/kg, ip for 5 days cotreated with 7.5 mg/kg NSC-338258 measured on day 15 post first treatment (reference value: 44%); format: functional
Procedure, shortened: (§4)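 U2932 DLBCL cells (10 × 10^6 in 100 μL sterile saline, viability >91%) injected subcutaneously into left flank of SCID mice (6−8 weeks, immunoglobulin ≤20 μg/mL). Mice pair-matched by tumor volume. Drugs given ip daily for 5 days, CPA 30 mg/kg; controls received all diluents. Tumor volume = a2 × b/2 (a smallest, b largest diameter); n = 5−8; Grubbs' test for outliers.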

Homo sapiens [8] = organism: Homo sapiens; experiment: Binding affinity to c-myc G-quadruplex DNA in human HT cells assessed as downregulation of MYC protein levels up to 3 uM after 24 hrs by Western blot analysis; format: cell-based; procedure, shortened: as §3
U2932 [9] = experiment: Potentiation of CPA-induced antitumor activity against human U2932 cells xenografted in SCID mouse assessed as tumor growth inhibition at 10 mg/kg, ip for 5 days cotreated with 7.5 mg/kg NSC-338258 measured on day 9 post first treatment (reference value: 50%); format: functional; procedure, shortened: as §4
U2932 [10] = experiment: Potentiation of CPA-induced antitumor activity against human U2932 cells xenografted in SCID mouse assessed as tumor growth inhibition at 10 mg/kg, ip for 5 days cotreated with 7.5 mg/kg NSC-338258 measured on day 12 post first treatment (reference value: 67%); format: functional; procedure, shortened: as §4
Homo sapiens [11] = organism: Homo sapiens; experiment: Binding affinity to BLC2 i-motif promoter DNA in BCL2 translocation-positive human SUDHL4 cells assessed as downregulation of Bcl2 mRNA levels at 1 to 3 uM after 24 hrs by qPCR method; procedure, shortened: as §1
Homo sapiens [12] = organism: Homo sapiens; experiment: Binding affinity to BLC2 i-motif promoter DNA in human VAL BCL2 and MYC translocation-positive cells assessed as downregulation of BCL2 protein levels at 1 to 3 uM after 24 hrs by Western blot analysis; procedure, shortened: as §3
Homo sapiens [13] = organism: Homo sapiens; experiment: Binding affinity to BLC2 i-motif promoter DNA in BCL2 and MYC translocation-positive human VAL cells assessed as downregulation of Bcl2 mRNA levels at 1 to 3 uM after 24 hrs by qPCR method relative to control; procedure, shortened: as §1
Mus musculus [14] = experiment: Toxicity in scid mouse xenografted with human U2932 cells assessed as change in body weight at 10 mg/kg, ip administered for 5 consecutive days in presence of CPA; format: organism-based; settings: in vivo
Procedure, shortened: (§5)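 SCID mice (6−8 weeks, female or male, serum immunoglobulin ≤20 μg/mL by ELISA) implanted subcutaneously in left flank with 10 × 10^6 U2932 cells in 100 μL saline; pair-matched by tumor volume; dosed ip daily for 5 days; controls received all compound diluents; tumor volume a2 × b/2; outliers by Grubbs' test; two-tailed t test with Šidák–Bonferroni correction.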

Mus musculus [15] = experiment: Reduction in Bcl2 mRNA level in tumor of SCID mouse xenografted with human U2932 cells at 10 mg/kg, ip administered for 5 consecutive days cotreated with CPA and NSC-338258 by qPCR method; format: functional, organism-based
Procedure, shortened: (§6)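 Tumors from U2932 xenograft SCID mice given ip treatment daily for 5 days were harvested. Total RNA was taken from the same tumor preparations used for protein lysates, and MYC or BCL2 mRNA was quantified by TaqMan qPCR normalized to TBP. Comparisons were made with diluent-treated mice or CPA-only mice.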

Homo sapiens [16] = organism: Homo sapiens; experiment: Binding affinity to BLC2 i-motif promoter DNA in human U2932 MYC translocation-positive and BCL2 amplification-positive cells assessed as downregulation of BCL2 protein levels at 1 to 3 uM after 24 hrs by Western blot analysis; procedure, shortened: as §3
Mus musculus [17] = experiment: Reduction in Myc mRNA level in tumor of SCID mouse xenografted with human U2932 cells at 10 mg/kg, ip administered for 5 consecutive days cotreated with CPA and NSC-338258 by qPCR method; format: functional, organism-based; procedure, shortened: as §6
Homo sapiens [18] = organism: Homo sapiens; experiment: Binding affinity to c-myc G-quadruplex DNA in BCL2 translocation-positive human SUDHL4 cells assessed as downregulation of MYC mRNA levels up to 3 uM after 24 hrs by qPCR method relative to control; procedure, shortened: as §1
Homo sapiens [19] = organism: Homo sapiens; experiment: Stabilization of BCL2 i-motif promoter DNA in BCL2 and MYC translocation-positive human VAL cells assessed as potentiation of CPA-induced cytotoxicity by measuring fold reduction in CPA IC50 at 2 to 3 uM after 96 hrs by MTS assay
Procedure, shortened: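 MTS viability assay. 100 000 cells incubated 96 h with increasing CPA alone or with ligand (1−3 μM). Viability expressed relative to untreated cells. CPA IC50 fitted by Boltzmann sigmoidal equation with variable slope, and fold change in IC50 taken from the fitted values.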

Homo sapiens [20] = organism: Homo sapiens; experiment: as §2, with “in” for “in BCL2 and”, “translocation-positive and BCL2 amplification-positive” for “translocation-positive”, “U2932” for “VAL”
Mus musculus [21] = experiment: Toxicity in scid mouse xenografted with human U2932 cells assessed as change in body weight at 10 mg/kg, ip administered for 5 consecutive days in presence of CPA and NSC-338258; format: organism-based; settings: in vivo; procedure, shortened: as §5
U2932 [22] = experiment: Potentiation of CPA-induced antitumor activity against human U2932 cells xenografted in SCID mouse assessed as reduction in tumor burden AUC at 10 mg/kg, ip for 5 days cotreated with 5 to 7.5 mg/kg NSC-338258 measured on day 9 to 15 post first treatment; format: functional, organism-based; procedure, shortened: as §4

COc1ccc2c(c1)CN([C@@H](C)[C@H]1CC[C@H]3[C@@H]4CC[C@H]5C[C@@H](O)CC[C@]5(C)[C@H]4CC[C@]13C)CO2
Activity (HT): inactive
Activity (Homo sapiens [1]): 100%
Activity (Homo sapiens [2]): Active
Activity (Homo sapiens [3]): 100%
Activity (Homo sapiens [4]): 11 to 37%
Activity (U2932 [5]): inactive
Activity (Homo sapiens [6]): inactive
TGI (U2932 [7]): 37%
Activity (Homo sapiens [8]): inactive
TGI (U2932 [9]): 50%
TGI (U2932 [10]): 46%
Activity (Homo sapiens [11]): 11 to 37%
Activity (Homo sapiens [12]): Active
Activity (Homo sapiens [13]): 11 to 37%
Activity (Mus musculus [14]): Non-Toxic
Activity (Mus musculus [15]): Active
Activity (Homo sapiens [16]): Active
Activity (Mus musculus [17]): Active
Activity (Homo sapiens [18]): inactive
fold change (FC) (Homo sapiens [19]): 1.7
Activity (Homo sapiens [20]): 100%
Activity (Mus musculus [21]): Non-Toxic
Activity (U2932 [22]): Active
